Data from ChEMBL document CHEMBL3124806, “Imidazopyridine-fused [1,3]-diazepinones: synthesis and antiproliferative activity” (Eur J Med Chem, 2014).

How the values were obtained:
[1] = species on record: Ovis aries; test: Inhibition of sheep brain tubulin polymerization at 100 uM after 40 mins by DAPI staining-based fluorescence assay
Outline: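 Microtubular protein was purified from sheep brain by two assembly/disassembly cycles (37 °C/0 °C) in MES buffer (100 mM MES pH 6.6, 1 mM EGTA, 0.5 mM MgCl₂). Compound in DMSO was added to 10 µM tubulin with 10 µM DAPI and incubated 40 min at RT. GTP (1 mM) was then added, and assembly was followed by DAPI fluorescence at 37 °C.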

[2] = test system: MDA-MB-468; test: Cytotoxicity against human MDA-MB-468 cells assessed as cell growth at 10 uM after 48 hrs by SRB assay relative to untreated control; assay type: functional; details: MDA-MB-468, 48 h, read-out: Activity
Outline: (§1)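 NCI-60 one-dose screen: each agent added at 10 µM, cultures incubated 48 h. Endpoint by sulforhodamine B protein-binding dye read spectrophotometrically; growth expressed as percent of untreated control cells.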

[3] = Cytotoxicity against human Hs578T cells assessed as cell growth at 10 uM after 48 hrs by SRB assay relative to untreated control; assay type: functional; details: Hs-578T, read-out: Activity
Outline: (§2)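 NCI-60 panel screen at a single concentration of 10 μM with 48 h incubation. Cell density measured by sulforhodamine B protein-binding dye and read spectrophotometrically. Growth expressed as percent of untreated control cells.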

[4] = test system: MDA-MB-231; test: Cytotoxicity against human MDA-MB-231 cells assessed as cell growth at 10 uM after 48 hrs by SRB assay relative to untreated control; assay type: functional; details: MDA-MB-231, 48 h, read-out: Activity; outline: as §1
[5] = test system: DU-145; test: Cytotoxicity against human DU145 cells assessed as cell growth at 10 uM after 48 hrs by SRB assay relative to untreated control; assay type: functional; details: DU-145, 48 h, read-out: Activity; outline: as §2
[6] = test system: PC-3; test: Cytotoxicity against human PC3 cells assessed as cell growth at 10 uM after 48 hrs by SRB assay relative to untreated control; assay type: functional; details: PC-3, 48 h, read-out: Activity; outline: as §1
[7] = test system: SN12C; test: Cytotoxicity against human SN12C cells assessed as cell growth at 10 uM after 48 hrs by SRB assay relative to untreated control; assay type: functional; details: read-out: Activity
Outline: (§3)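 NCI-60 single-dose screen. Compounds were added to the cultures at 10 μM and incubated for 48 h. The end point was sulforhodamine B protein staining read spectrophotometrically. Growth is reported as percent of untreated control cells.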

[8] = test system: RXF 393; test: Cytotoxicity against human RXF393 cells assessed as cell growth at 10 uM after 48 hrs by SRB assay relative to untreated control; assay type: functional; details: RXF 393, 48 h, read-out: Activity; outline: as §1
[9] = test system: A498; test: Cytotoxicity against human A498 cells assessed as cell growth at 10 uM after 48 hrs by SRB assay relative to untreated control; assay type: functional; details: A498, 48 h, read-out: Activity; outline: as §2
[10] = Cytotoxicity against human NCI-ADR-RES cells assessed as cell growth at 10 uM after 48 hrs by SRB assay relative to untreated control; assay type: functional; details: read-out: Activity; outline: as §1
[11] = Cytotoxicity against human OVCAR5 cells assessed as cell growth at 10 uM after 48 hrs by SRB assay relative to untreated control; assay type: functional; details: OVCAR-5, 48 h, read-out: Activity; outline: as §1
[12] = Cytotoxicity against human OVCAR4 cells assessed as cell growth at 10 uM after 48 hrs by SRB assay relative to untreated control; assay type: functional; details: OVCAR-4, 48 h, read-out: Activity; outline: as §1
[13] = test system: UACC-62; test: Cytotoxicity against human UACC62 cells assessed as cell growth at 10 uM after 48 hrs by SRB assay relative to untreated control; assay type: functional; details: UACC-62, 48 h, read-out: Activity; outline: as §3
[14] = test system: SK-MEL-5; test: Cytotoxicity against human SK-MEL-5 cells assessed as cell growth at 10 uM after 48 hrs by SRB assay relative to untreated control; assay type: functional; details: SK-MEL-5, 48 h, read-out: Activity; outline: as §3
[15] = test system: SK-MEL-28; test: Cytotoxicity against human SK-MEL-28 cells assessed as cell growth at 10 uM after 48 hrs by SRB assay relative to untreated control; assay type: functional; details: SK-MEL-28, 48 h, read-out: Activity; outline: as §3
[16] = test system: SK-MEL-2; test: Cytotoxicity against human SK-MEL-2 cells assessed as cell growth at 10 uM after 48 hrs by SRB assay relative to untreated control; assay type: functional; details: SK-MEL-2, 48 h, read-out: Activity; outline: as §1
[17] = test system: SNB-75; test: Cytotoxicity against human SNB75 cells assessed as cell growth at 10 uM after 48 hrs by SRB assay relative to untreated control; assay type: functional; details: SNB-75, 48 h, read-out: Activity; outline: as §3
[18] = test system: KM12; test: Cytotoxicity against human KM12 cells assessed as cell growth at 10 uM after 48 hrs by SRB assay relative to untreated control; assay type: functional; details: KM12, 48 h, read-out: Activity; outline: as §2
[19] = test system: HCT-116; test: Cytotoxicity against human HCT116 cells assessed as cell growth at 10 uM after 48 hrs by SRB assay relative to untreated control; assay type: functional; details: HCT-116, 48 h, read-out: Activity; outline: as §2
[20] = test system: HCC 2998; test: Cytotoxicity against human HCC2998 cells assessed as cell growth at 10 uM after 48 hrs by SRB assay relative to untreated control; assay type: functional; details: HCC 2998, 48 h, read-out: Activity; outline: as §2
[21] = test system: COLO 205; test: Cytotoxicity against human COLO205 cells assessed as cell growth at 10 uM after 48 hrs by SRB assay relative to untreated control; assay type: functional; details: COLO 205, 48 h, read-out: Activity; outline: as §2
[22] = test system: NCI-H522; test: Cytotoxicity against human NCI-H522 cells assessed as cell growth at 10 uM after 48 hrs by SRB assay relative to untreated control; assay type: functional; details: NCI-H522, 48 h, read-out: Activity; outline: as §1
[23] = test system: NCI-H460; test: Cytotoxicity against human NCI-H460 cells assessed as cell growth at 10 uM after 48 hrs by SRB assay relative to untreated control; assay type: functional; details: NCI-H460, 48 h, read-out: Activity; outline: as §1
[24] = test system: NCI-H23; test: Cytotoxicity against human NCI-H23 cells assessed as cell growth at 10 uM after 48 hrs by SRB assay relative to untreated control; assay type: functional; details: NCI-H23, 48 h, read-out: Activity; outline: as §1
[25] = test system: HOP-62; test: Cytotoxicity against human HOP62 cells assessed as cell growth at 10 uM after 48 hrs by SRB assay relative to untreated control; assay type: functional; details: HOP-62, 48 h, read-out: Activity; outline: as §2
[26] = test system: A549; test: Cytotoxicity against human A549 cells assessed as cell growth at 10 uM after 48 hrs by SRB assay relative to untreated control; assay type: functional; details: A549, 48 h, read-out: Activity; outline: as §2
[27] = test system: SR; test: Cytotoxicity against human SR cells assessed as cell growth at 10 uM after 48 hrs by SRB assay relative to untreated control; assay type: functional; details: read-out: Activity; outline: as §3
[28] = test system: HL-60(TB); test: Cytotoxicity against human HL-60(TB) cells assessed as cell growth at 10 uM after 48 hrs by SRB assay relative to untreated control; assay type: functional; details: HL-60, 48 h, read-out: Activity
Outline: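 NCI-60 human tumour cell line panel; a single 10 µM concentration was added to the cultures and incubated 48 h. Endpoint was sulforhodamine B protein-binding dye read spectrophotometrically, with growth reported as percent of untreated control cells.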

Compound | growth at 10 µM [2] [%] | growth at 10 µM [3] [%] | growth at 10 µM [4] [%] | growth at 10 µM [5] [%] | growth at 10 µM [6] [%] | growth at 10 µM [7] [%] | growth at 10 µM [8] [%] | growth at 10 µM [9] [%] | growth at 10 µM [10] [%] | growth at 10 µM [11] [%] | growth at 10 µM [12] [%] | growth at 10 µM [13] [%] | growth at 10 µM [14] [%] | growth at 10 µM [15] [%] | growth at 10 µM [16] [%] | growth at 10 µM [17] [%] | growth at 10 µM [18] [%] | growth at 10 µM [19] [%] | growth at 10 µM [20] [%] | growth at 10 µM [21] [%] | other results
C[C@@H]1NC(c2ccc(Br)cc2)=Nc2nc3ccccn3c2C1=O | -0.5 | 71.3 | 52.7 | 87.7 | 63.2 | 91.8 | 68.2 | 69.9 | 39.4 | 82.4 | 77.5 | 49.2 | 31.9 | 66.2 | 47.4 | 50.2 | 29.6 | 29.2 | 69 | 26.3 | inhibition [1]: 8%; growth at 10 µM [22]: 34.8%; growth at 10 µM [23]: 32.5%; growth at 10 µM [24]: 53.7%; growth at 10 µM [25]: 55.8%; growth at 10 µM [26]: 54.7%; growth at 10 µM [27]: 30%
Cc1ccc(C2=Nc3nc4ccccn4c3C(=O)[C@@H]3CCCN23)cc1 | 94.8 | 94 | 93.8 | 97.4 | 81.9 | 101 | 85.2 | 68.5 | 94.9 | 91.1 | 98.2 | 101 | 92.5 | 108 | 105 | 90 | 98.6 | 94 | 99.4 | 94.4 | growth at 10 µM [22]: 102%; growth at 10 µM [23]: 102%; growth at 10 µM [24]: 92%; growth at 10 µM [25]: 82.9%; growth at 10 µM [26]: 92.7%; growth at 10 µM [27]: 88.5%; growth at 10 µM [28]: 125%
Cc1ccc(C2=Nc3nc4ccccn4c3C(=O)[C@H](Cc3ccccc3)N2)cc1 | 84.5 | 96.2 | 93.7 | 117 | 80.7 | 104 | 95.7 | 101 | 87.1 | 99.2 | 102 | 93.2 | 86.5 | 109 | 105 | 80.2 | 92.9 | 94.3 | 106 | 113 | growth at 10 µM [22]: 98.1%; growth at 10 µM [23]: 103%; growth at 10 µM [24]: 82.5%; growth at 10 µM [25]: 75.9%; growth at 10 µM [26]: 94.9%; growth at 10 µM [27]: 89.7%; growth at 10 µM [28]: 116%
